Experimental data published in ChEMBL document CHEMBL5376013, “Design, synthesis and biological evaluation of novel morpholinopyrimidine-5-carbonitrile derivatives as dual PI3K/mTOR inhibitors” (RSC Med Chem, 2024).

Experiments:
Assay type in all cases: functional
Details in all cases: read-out: GI
CCRF-CEM = assay: Antitumor activity against human CCRF-CEM cells assessed as growth inhibition at 10 uM relative to control
Method in brief: (§1)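 After drug addition, plates were incubated 48 h at 37 °C under 5% CO2. Adherent cells were fixed with cold TCA (10% final, 60 min, 4 °C) and suspension cells with 16% final TCA. Staining used 0.4% SRB in 1% acetic acid, solubilized in 10 mM trizma, read at A515. Percent growth was calculated from time-zero, control and treated absorbances.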

HL-60 = assay: Antitumor activity against human HL-60 cells assessed as growth inhibition at 10 uM relative to control; method in brief: as §1
K562 = assay: Antitumor activity against human K562 cells assessed as growth inhibition at 10 uM relative to control; method in brief: as §1
MOLT-4 = assay: Antitumor activity against human MOLT-4 cells assessed as growth inhibition at 10 uM relative to control; method in brief: as §1
RPMI-8226 = assay: Antitumor activity against human RPMI-8226 cells assessed as growth inhibition at 10 uM relative to control; method in brief: as §1
SR = assay: Antitumor activity against human SR cells assessed as growth inhibition at 10 uM relative to control
Method in brief: (§2)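 Drug exposure 48 h at 37 °C, 5% CO2. Adherent cells fixed with cold TCA (10% final), suspension cells with TCA (16% final). Stained with 0.4% SRB in 1% acetic acid, dissolved in 10 mM Tris, A515. Growth relative to time-zero and untreated control.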

EKVX = assay: Antitumor activity against human EKVX cells assessed as growth inhibition at 10 uM relative to control; method in brief: as §1
HOP-62 = assay: Antitumor activity against human HOP-62 cells assessed as growth inhibition at 10 uM relative to control; method in brief: as §1
HOP-92 = assay: Antitumor activity against human HOP-92 cells assessed as growth inhibition at 10 uM relative to control; method in brief: as §1
NCI-H226 = assay: Antitumor activity against human NCI-H226 cells assessed as growth inhibition at 10 uM relative to control; method in brief: as §1
NCI-H23 = assay: Antitumor activity against human NCI-H23 cells assessed as growth inhibition at 10 uM relative to control; method in brief: as §1
NCI-H322M = assay: Antitumor activity against human NCI-H322M cells assessed as growth inhibition at 10 uM relative to control; method in brief: as §1
NCI-H522 = assay: Antitumor activity against human NCI-H522 cells assessed as growth inhibition at 10 uM relative to control; method in brief: as §1
COLO 205 = assay: Antitumor activity against human COLO 205 cells assessed as growth inhibition at 10 uM relative to control; method in brief: as §1
HCC 2998 = assay: Antitumor activity against human HCC 2998 cells assessed as growth inhibition at 10 uM relative to control; method in brief: as §1
HCT-116 = assay: Antitumor activity against human HCT-116 cells assessed as growth inhibition at 10 uM relative to control; method in brief: as §1
KM12 = assay: Antitumor activity against human KM12 cells assessed as growth inhibition at 10 uM relative to control; method in brief: as §1
SW-620 = assay: Antitumor activity against human SW-620 cells assessed as growth inhibition at 10 uM relative to control; method in brief: as §2
SF-268 = assay: Antitumor activity against human SF-268 cells assessed as growth inhibition at 10 uM relative to control; method in brief: as §1
SF-295 = assay: Antitumor activity against human SF-295 cells assessed as growth inhibition at 10 uM relative to control; method in brief: as §1
SF-539 = assay: Antitumor activity against human SF-539 cells assessed as growth inhibition at 10 uM relative to control; method in brief: as §1
SNB-19 = assay: Antitumor activity against human SNB-19 cells assessed as growth inhibition at 10 uM relative to control; method in brief: as §2
SNB-75 = assay: Antitumor activity against human SNB-75 cells assessed as growth inhibition at 10 uM relative to control; method in brief: as §2
U-251 = assay: Antitumor activity against human U-251 cells assessed as growth inhibition at 10 uM relative to control; method in brief: as §2
LOX IMVI = assay: Antitumor activity against human LOX IMVI cells assessed as growth inhibition at 10 uM relative to control; method in brief: as §1
Malme-3M = assay: Antitumor activity against human Malme-3M cells assessed as growth inhibition at 10 uM relative to control; method in brief: as §1
M14 = assay: Antitumor activity against human M14 cells assessed as growth inhibition at 10 uM relative to control; method in brief: as §1
MDA-MB-435 = assay: Antitumor activity against human MDA-MB-435 cells assessed as growth inhibition at 10 uM relative to control; method in brief: as §1
SK-MEL-28 = assay: Antitumor activity against human SK-MEL-28 cells assessed as growth inhibition at 10 uM relative to control; method in brief: as §2
SK-MEL-5 = assay: Antitumor activity against human SK-MEL-5 cells assessed as growth inhibition at 10 uM relative to control; method in brief: as §2
IGROV-1 = assay: Antitumor activity against human IGROV-1 cells assessed as growth inhibition at 10 uM relative to control; method in brief: as §1
OVCAR-3 = assay: Antitumor activity against human OVCAR-3 cells assessed as growth inhibition at 10 uM relative to control; method in brief: as §1
OVCAR-8 = assay: Antitumor activity against human OVCAR-8 cells assessed as growth inhibition at 10 uM relative to control; method in brief: as §1
NCI/ADR-RES = assay: Antitumor activity against human NCI-ADR-RES cells assessed as growth inhibition at 10 uM relative to control; method in brief: as §1
786-0 = assay: Antitumor activity against human 786-0 cells assessed as growth inhibition at 10 uM relative to control; method in brief: as §1
A498 = assay: Antitumor activity against human A498 cells assessed as growth inhibition at 10 uM relative to control; method in brief: as §1
ACHN = assay: Antitumor activity against human ACHN cells assessed as growth inhibition at 10 uM relative to control; method in brief: as §1
RXF 393 = assay: Antitumor activity against human RXF 393 cells assessed as growth inhibition at 10 uM relative to control; method in brief: as §1
UO-31 = assay: Antitumor activity against human UO-31 cells assessed as growth inhibition at 10 uM relative to control; method in brief: as §2
PC-3 = assay: Antitumor activity against human PC-3 cells assessed as growth inhibition at 10 uM relative to control; method in brief: as §1
DU-145 = assay: Antitumor activity against human DU-145 cells assessed as growth inhibition at 10 uM relative to control; method in brief: as §1
MDA-MB-231 = assay: Antitumor activity against human MDA-MB-231 cells assessed as growth inhibition at 10 uM relative to control; method in brief: as §1
Hs-578T = assay: Antitumor activity against human Hs-578T cells assessed as growth inhibition at 10 uM relative to control; method in brief: as §1
BT-549 = assay: Antitumor activity against human BT-549 cells assessed as growth inhibition at 10 uM relative to control; method in brief: as §1
T47D = assay: Antitumor activity against human T47D cells assessed as growth inhibition at 10 uM relative to control; method in brief: as §2
MDA-MB-468 = assay: Antitumor activity against human MDA-MB-468 cells assessed as growth inhibition at 10 uM relative to control; method in brief: as §1

## N#Cc1c(-c2ccc(Cl)cc2)nc(N/N=C/c2cccc([N+](=O)[O-])c2)nc1N1CCOCC1
CCRF-CEM
  inhibition of growth at 10 µM: 25.3%
HL-60
  inhibition of growth at 10 µM: 13.5%
K562
  inhibition of growth at 10 µM: 33.6%
MOLT-4
  inhibition of growth at 10 µM: 36.6%
RPMI-8226
  inhibition of growth at 10 µM: 43.4%
SR
  inhibition of growth at 10 µM: 42.5%
EKVX
  inhibition of growth at 10 µM: 33.8%
HOP-62
  inhibition of growth at 10 µM: < 1%
HOP-92
  inhibition of growth at 10 µM: 28.7%
NCI-H226
  inhibition of growth at 10 µM: 28.7%
NCI-H23
  inhibition of growth at 10 µM: < 1%
NCI-H322M
  inhibition of growth at 10 µM: 14.3%
NCI-H522
  inhibition of growth at 10 µM: 24.1%
COLO 205
  inhibition of growth at 10 µM: 14.6%
HCC 2998
  inhibition of growth at 10 µM: < 1%
HCT-116
  inhibition of growth at 10 µM: 20.1%
KM12
  inhibition of growth at 10 µM: < 1%
SW-620
  inhibition of growth at 10 µM: < 1%
SF-268
  inhibition of growth at 10 µM: 12.3%
SF-295
  inhibition of growth at 10 µM: < 1%
SF-539
  inhibition of growth at 10 µM: 17.7%
SNB-19
  inhibition of growth at 10 µM: 10%
SNB-75
  inhibition of growth at 10 µM: 33.4%
U-251
  inhibition of growth at 10 µM: 40.1%
LOX IMVI
  inhibition of growth at 10 µM: 26%
Malme-3M
  inhibition of growth at 10 µM: < 1%
M14
  inhibition of growth at 10 µM: 16.4%
MDA-MB-435
  inhibition of growth at 10 µM: 12.1%
SK-MEL-28
  inhibition of growth at 10 µM: 10.2%
SK-MEL-5
  inhibition of growth at 10 µM: 14.9%
IGROV-1
  inhibition of growth at 10 µM: 28.1%
OVCAR-3
  inhibition of growth at 10 µM: 11.2%
OVCAR-8
  inhibition of growth at 10 µM: 12.5%
NCI/ADR-RES
  inhibition of growth at 10 µM: 17.5%
786-0
  inhibition of growth at 10 µM: 13.2%
A498
  inhibition of growth at 10 µM: 47.5%
ACHN
  inhibition of growth at 10 µM: 21.3%
RXF 393
  inhibition of growth at 10 µM: 56.6%
UO-31
  inhibition of growth at 10 µM: 65.1%
PC-3
  inhibition of growth at 10 µM: 35.8%
DU-145
  inhibition of growth at 10 µM: 13.1%
MDA-MB-231
  inhibition of growth at 10 µM: 17.6%
Hs-578T
  inhibition of growth at 10 µM: < 1%
BT-549
  inhibition of growth at 10 µM: 27.6%
T47D
  inhibition of growth at 10 µM: 42%
MDA-MB-468
  inhibition of growth at 10 µM: 26.1%

## N#Cc1c(-c2ccc(Cl)cc2)nc(N/N=C/c2cccc(O)c2)nc1N1CCOCC1
CCRF-CEM
  inhibition of growth at 10 µM: 63.8%
HL-60
  inhibition of growth at 10 µM: 33.4%
K562
  inhibition of growth at 10 µM: 54.9%
MOLT-4
  inhibition of growth at 10 µM: 60.2%
RPMI-8226
  inhibition of growth at 10 µM: 62.6%
SR
  inhibition of growth at 10 µM: 95.3%
EKVX
  inhibition of growth at 10 µM: 33.4%
HOP-62
  inhibition of growth at 10 µM: 21.2%
HOP-92
  inhibition of growth at 10 µM: 36.7%
NCI-H226
  inhibition of growth at 10 µM: 36.7%
NCI-H23
  inhibition of growth at 10 µM: < 1%
NCI-H322M
  inhibition of growth at 10 µM: 13.7%
NCI-H522
  inhibition of growth at 10 µM: 25.2%
COLO 205
  inhibition of growth at 10 µM: 14.8%
HCC 2998
  inhibition of growth at 10 µM: < 1%
HCT-116
  inhibition of growth at 10 µM: 42.1%
KM12
  inhibition of growth at 10 µM: 24%
SW-620
  inhibition of growth at 10 µM: 35.2%
SF-268
  inhibition of growth at 10 µM: 18.1%
SF-295
  inhibition of growth at 10 µM: < 1%
SF-539
  inhibition of growth at 10 µM: 32.2%
SNB-19
  inhibition of growth at 10 µM: 13.1%
SNB-75
  inhibition of growth at 10 µM: 53.9%
U-251
  inhibition of growth at 10 µM: 14.2%
LOX IMVI
  inhibition of growth at 10 µM: 38.2%
Malme-3M
  inhibition of growth at 10 µM: < 1%
M14
  inhibition of growth at 10 µM: 33.4%
MDA-MB-435
  inhibition of growth at 10 µM: 13%
SK-MEL-28
  inhibition of growth at 10 µM: 22.9%
SK-MEL-5
  inhibition of growth at 10 µM: 23.5%
IGROV-1
  inhibition of growth at 10 µM: 35.1%
OVCAR-3
  inhibition of growth at 10 µM: 22.3%
OVCAR-8
  inhibition of growth at 10 µM: 34.6%
NCI/ADR-RES
  inhibition of growth at 10 µM: 35.1%
786-0
  inhibition of growth at 10 µM: 35.7%
A498
  inhibition of growth at 10 µM: 24.9%
ACHN
  inhibition of growth at 10 µM: 39.1%
RXF 393
  inhibition of growth at 10 µM: < 1%
UO-31
  inhibition of growth at 10 µM: 64.3%
PC-3
  inhibition of growth at 10 µM: 36.2%
DU-145
  inhibition of growth at 10 µM: 36.6%
MDA-MB-231
  inhibition of growth at 10 µM: < 1%
Hs-578T
  inhibition of growth at 10 µM: 10.6%
BT-549
  inhibition of growth at 10 µM: 26.9%
T47D
  inhibition of growth at 10 µM: 35.4%
MDA-MB-468
  inhibition of growth at 10 µM: 12.6%
